According to ChEMBL document CHEMBL1153986, “Novel approach for chemotype hopping based on annotated databases of chemically feasible fragments and a prospective case study: new melanin concentrating hormone antagonists” (J Med Chem, 2009):

What was measured:
[1] = target: T1, Melanin-concentrating hormone receptor 1 (Homo sapiens, UniProt Q99705); assay: Antagonist activity at MCH1R; assay type: functional
How it was run: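 MCH-1 receptor-expressing CHO cells seeded 24 h before (5000 cells/well), loaded with calcium assay kit containing 10 mM probenicide for 90 min at 37 °C, 5% CO2. Serial dilutions of compound added, 20 min at room temperature in the dark, then submaximal MCH challenge; intracellular calcium change recorded on FLIPR III.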

[2] = target: T1, Melanin-concentrating hormone receptor 1; assay: Antagonist activity at MCH1R by [35S]GTPgammaS binding assay; assay type: functional
[3] = target: T1, Melanin-concentrating hormone receptor 1

T1 sequence (Q99705 whole entry): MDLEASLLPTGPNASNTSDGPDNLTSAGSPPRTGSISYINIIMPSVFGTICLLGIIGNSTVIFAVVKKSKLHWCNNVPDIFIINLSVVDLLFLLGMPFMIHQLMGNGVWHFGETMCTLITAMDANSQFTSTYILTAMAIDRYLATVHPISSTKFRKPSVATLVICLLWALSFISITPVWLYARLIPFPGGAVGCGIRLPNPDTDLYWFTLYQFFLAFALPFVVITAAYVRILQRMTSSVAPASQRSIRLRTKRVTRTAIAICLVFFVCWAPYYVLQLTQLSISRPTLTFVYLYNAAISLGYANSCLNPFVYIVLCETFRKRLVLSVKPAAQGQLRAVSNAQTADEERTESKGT

In the case of `COc1cc(-c2cnc3[nH]c(-c4ccc(Cl)cc4)cn3c2=O)ccc1OCCN1CCCC1`, the Ki [1] is reported as 0.077 µM.

`CCN(CC)Cc1ccc2c(c1)CCC(N1CCN(CCc3ccc(F)cc3)CC1=O)C2` (centres undefined) was tested, and the Ki [1] was 0.003 µM.

In the case of `CN(C)CC1CCc2cc(NC(=O)c3ccc(-c4ccc(F)cc4)cc3)ccc2C1` (centres undefined), the IC50 [2] is reported as 0.019 µM.

Molecule `Cn1cc(CCN2CCCC2)c2ccc(-n3ccc4nc(-c5ccc(Cl)cc5)sc4c3=O)cc21` has a Ki [1] of 0.00316 µM.

`O=c1cc(/C=C/c2ccccc2)ccn1-c1ccc(OCCN2CCCC2)cc1` gave an Activity [1] of 1.5 nM.

`C(=C\c1ccc(-c2nnc(CSCCOc3ccccc3)o2)cc1)/CN1CCCC1` showed an Activity [1] of 1.9 nM.

Molecule `COc1cc(-n2ccnc(CCCc3ccccc3)c2=O)ccc1OCCN1CCCC1` has an IC50 [3] of 0.105 µM.

`COc1cc(-n2ccnc(OCCc3ccccc3)c2=O)ccc1OCCN1CCCC1` showed an IC50 [3] of 0.0832 µM.

In the case of `COc1cc(-n2cnc3cc(-c4ccccc4)ccc3c2=O)ccc1OCCN1CCCC1`, the Activity [1] is reported as 2.1 nM.

For `COc1cc(-n2ccnc(NCCc3ccccc3)c2=O)ccc1OCCN1CCCC1`, the IC50 [3] was 0.0457 µM.

With `COc1cc(-n2nnc3cc(-c4ccc(Cl)cc4)sc3c2=O)ccc1N1CC[C@@H](O)C1` the IC50 [1] was > 5 µM.

`CN(C)CCOc1ccc(-n2ccn(-c3ccc(Oc4ccccc4)cc3)c2=O)cc1` was tested, and the IC50 [1] was > 0.1 µM.

In the case of `CC(C)N(C)c1nc2cc(-c3noc(COCc4ccc(Cl)cc4)n3)ccc2[nH]1`, the IC50 [1] is reported as 0.007 µM.

In the case of `CN[C@@H]1CCN(c2ccc(-n3ccc4cc(-c5ccc(C(F)(F)F)cc5)sc4c3=O)cn2)C1`, the Ki [1] is reported as 0.0033 µM.
